The record followed here is ChEMBL document CHEMBL3132745, “Synthesis and Antimicrobial Activities of His(2-aryl)-Arg and Trp-His(2-aryl) Classes of Dipeptidomimetics” (Medchemcomm, 2014).

SMILES strings stand for the structures. Values after ≈ are worked out from the molar mass of the structure shown. Active and inactive are the calls of the source. Residues, ends and D or L forms follow the SMILES beside them.

One data set relates to Aspergillus fumigatus. The data set can be described thus: Antifungal activity against Aspergillus fumigatus assessed as growth inhibition. Format: functional, organism-based.
A further data set concerns Nakaseomyces glabratus. The data set can be described thus: Antifungal activity against Candida glabrata assessed as growth inhibition. Format: functional, organism-based.
In the next data set the test system is SK-OV-3. As to the kind of experiment: Cytotoxicity against human SKOV3 cells assessed as cell viability after 48 hrs by neutral red uptake assay. Format: cell-based. To be noted: sk-ov-3, 48 h. A digest of the protocol: (§1)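 Neutral red uptake assay on human cancer lines (SK-MEL, KB, BT-549, SK-OV-3) and noncancerous mammalian cells (VERO, LLC-PK1). Highest tested concentration was 10 µg/mL.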

The next data set deals with Cryptococcus neoformans. As to the kind of experiment: Antifungal activity against Cryptococcus neoformans ATCC 90113 assessed as growth inhibition after 70-74 hrs by CLSI method. In kind it is functional, organism-based.
The test system of the next data set is BT-549. As to the kind of experiment: Cytotoxicity against human BT549 cells assessed as cell viability after 48 hrs by neutral red uptake assay. Format: cell-based. Particulars: bt-549, 48 h. A digest of the protocol:
as §1

A further data set deals with LLC-PK1. As to the kind of experiment: Cytotoxicity against pig LLC-PK1 cells assessed as cell viability after 48 hrs by neutral red uptake assay. In kind it is cell-based, Sus scrofa. To be noted: llc-pk1, 48 h. A digest of the protocol:
as §1

The test system of another data set is KB. The data set can be described thus: Cytotoxicity against human KB cells assessed as cell viability after 48 hrs by neutral red uptake assay. In kind it is cell-based. The method, boiled down:
as §1

The subject of data set [1] is Staphylococcus aureus. The data set can be described thus: Antibacterial activity against methicillin-resistant Staphylococcus aureus ATCC 33591 assessed as growth inhibition after 16-20 hrs by CLSI method. In kind it is functional, organism-based.
The next data set has as its system SK-MEL. As to the kind of experiment: Cytotoxicity against human SK-MEL cells assessed as cell viability after 48 hrs by neutral red uptake assay. Format: cell-based. The method, boiled down:
as §1

The test system of a further data set is Escherichia coli. The data set can be described thus: Antibacterial activity against Escherichia coli ATCC 35218 assessed as growth inhibition after 16-20 hrs by CLSI method. Format: functional, organism-based.
In a further data set the test system is Pichia kudriavzevii. As to the kind of experiment: Antifungal activity against Candida krusei assessed as growth inhibition. Format: functional, organism-based.
A further data set concerns Vero. As to the kind of experiment: Cytotoxicity against african green monkey Vero cells assessed as cell viability after 48 hrs by neutral red uptake assay. Particulars: chlorocebus sabaeus. Format: cell-based. A digest of the protocol:
as §1

Data set [2] has as its system Staphylococcus aureus. As to the kind of experiment: Antibacterial activity against Staphylococcus aureus ATCC 29213 assessed as growth inhibition after 16-20 hrs by CLSI method. In kind it is functional, organism-based.
Another data set concerns Candida albicans. As to the kind of experiment: Antifungal activity against Candida albicans assessed as growth inhibition. Format: functional, organism-based.
Data set [3] is described as follows: Selectivity index, ratio of cytotoxicity against human SKOV3 cells to IC50 for Cryptococcus neoformans ATCC 90113. Format: toxicity, cell-based, SK-OV-3. Particulars: read-out: Selectivity Index.
Data set [4] in a line: Selectivity index, ratio of cytotoxicity against human SK-MEL cells to IC50 for Cryptococcus neoformans ATCC 90113. Format: toxicity, cell-based. Particulars: read-out: Selectivity Index.
Data set [5] can be described thus: Selectivity index, ratio of cytotoxicity against human KB cells to IC50 for Cryptococcus neoformans ATCC 90113. Particulars: read-out: Selectivity Index. Format: toxicity, cell-based.
A short description of data set [6]: Selectivity index, ratio of cytotoxicity against human BT549 cells to IC50 for Cryptococcus neoformans ATCC 90113. In kind it is toxicity, cell-based, BT-549. To be noted: read-out: Selectivity Index.
A short description of data set [7]: Selectivity index, ratio of cytotoxicity against african green monkey Vero cells to IC50 for Cryptococcus neoformans ATCC 90113. In kind it is toxicity, cell-based. Particulars: read-out: Selectivity Index.
A short description of data set [8]: Selectivity index, ratio of cytotoxicity against pig LLC-PK1 cells to IC50 for Cryptococcus neoformans ATCC 90113. To be noted: read-out: Selectivity Index. Format: toxicity, cell-based.
[9] abbreviates: Cryptococcus neoformans, ATCC 90113, read-out: IC50.
Where [10] appears, read: Cryptococcus neoformans, ATCC 90113.

A word on the MFC: it is the lowest tested concentration that kills the fungus rather than only halting it. In general, MIC refers to the lowest concentration that inhibits growth of the organism. The IC50 is the concentration needed to halve the response being measured. For `COC(=O)[C@H](Cc1c[nH]c(-c2ccc(C(C)(C)C)cc2)n1)NC(=O)[C@H](Cc1c[nH]c2ccccc12)NC(=O)OC(C)(C)C`, the “growth inhibition (GI)” value with Aspergillus fumigatus, with Nakaseomyces glabratus, in the data set with Escherichia coli, in the data set on Pichia kudriavzevii and in the data set on Candida albicans was “inactive” in each case. Moreover, the Activity in the data set with SK-OV-3, in the data set with BT-549, in the data set with LLC-PK1, with KB, with SK-MEL and in the data set on Vero was over 10 µg/mL each time. Besides, in the data set on Cryptococcus neoformans, the MFC result is “inactive”. For the same compound, the MIC result in the data set with Cryptococcus neoformans, in the data set with Staphylococcus aureus [1] and in the data set on Staphylococcus aureus [2] was “inactive” each time. Besides, the IC50 in the data set on Cryptococcus neoformans (setting [9]) was 18.7 µg/mL (≈ 31.8 µM); with Staphylococcus aureus [1] it was “Not Active”; with Staphylococcus aureus [2] it was 15.1 µg/mL (≈ 25.6 µM). The MBC result in the data set with Staphylococcus aureus [1] and in the data set with Staphylococcus aureus [2] was “inactive” throughout.

As to `COC(=O)[C@H](Cc1c[nH]c(-c2ccccc2)n1)NC(=O)[C@@H](N)Cc1c[nH]c2ccccc12`, the “growth inhibition (GI)” value in the data set with Aspergillus fumigatus, in the data set with Nakaseomyces glabratus, with Escherichia coli, with Pichia kudriavzevii and in the data set on Candida albicans was “inactive” each time. The selectivity ratio in data set [3], in data set [4], in data set [5], in data set [6], in [7] and in [8] was over 1.3 each time. The Activity in the data set on SK-OV-3, with BT-549, in the data set on LLC-PK1, with KB, in the data set with SK-MEL and in the data set on Vero was over 10 µg/mL in each case. The minimal fungicidal concentration (MFC) in the data set on Cryptococcus neoformans (setting [10]) turned out to be 20 µg/mL (≈ 46.4 µM). The minimal inhibitory concentration (MIC) in the data set on Cryptococcus neoformans (setting [10]) was determined as 20 µg/mL (≈ 46.4 µM). The IC50 in the data set on Cryptococcus neoformans (setting [9]) is 7.97 µg/mL (≈ 18.5 µM).

In the case of `CC(C)(C)OC(=O)N[C@@H](Cc1c[nH]c2ccccc12)C(=O)N[C@@H](Cc1c[nH]c(-c2ccc(C(C)(C)C)cc2)n1)C(=O)NCc1ccccc1`, the “growth inhibition (GI)” value in the data set on Aspergillus fumigatus, in the data set on Nakaseomyces glabratus, in the data set on Escherichia coli, in the data set with Pichia kudriavzevii and with Candida albicans was “inactive” throughout. In addition, the Activity in the data set on SK-OV-3, in the data set on BT-549, in the data set with LLC-PK1, with KB, in the data set on SK-MEL and in the data set on Vero was over 10 µg/mL in each case. Further, the IC50 entry is “Not Active” with Cryptococcus neoformans, “Not Active” with Staphylococcus aureus [1] and 10.2 µg/mL (≈ 15.3 µM) in the data set on Staphylococcus aureus [2]. Further, the MFC entry in the data set on Cryptococcus neoformans is “inactive”. The MIC entry in the data set on Cryptococcus neoformans, with Staphylococcus aureus [1] and in the data set on Staphylococcus aureus [2] was “inactive” throughout. For the same compound, the MBC result with Staphylococcus aureus [1] and with Staphylococcus aureus [2] was “inactive” throughout.

Take `COC(=O)[C@H](Cc1c[nH]c(-c2ccc(-c3ccccc3)cc2)n1)NC(=O)[C@H](Cc1c[nH]c2ccccc12)NC(=O)OC(C)(C)C`: the “growth inhibition (GI)” value in the data set on Aspergillus fumigatus, in the data set on Nakaseomyces glabratus, in the data set with Escherichia coli, in the data set on Pichia kudriavzevii and in the data set with Candida albicans was “inactive” each time. Also, the Activity in the data set with SK-OV-3, in the data set on BT-549, with LLC-PK1, with KB, in the data set on SK-MEL and with Vero was over 10 µg/mL throughout. For the same compound, the IC50 entry with Cryptococcus neoformans is “Not Active”; in the data set with Staphylococcus aureus [1], “Not Active”; in the data set on Staphylococcus aureus [2] it was 19 µg/mL (≈ 31.2 µM). Moreover, the MFC entry in the data set on Cryptococcus neoformans was “inactive”. Besides, the MIC entry with Cryptococcus neoformans, in the data set on Staphylococcus aureus [1] and with Staphylococcus aureus [2] was “inactive” each time. In addition, the MBC result in the data set on Staphylococcus aureus [1] and in the data set with Staphylococcus aureus [2] was “inactive” each time.

Take `COC(=O)[C@H](Cc1c[nH]c(-c2cccc3ccccc23)n1)NC(=O)[C@H](Cc1c[nH]c2ccccc12)NC(=O)OC(C)(C)C`: the “growth inhibition (GI)” value with Aspergillus fumigatus, with Nakaseomyces glabratus, with Escherichia coli, with Pichia kudriavzevii and with Candida albicans was “inactive” in each case. Besides, the Activity in the data set on SK-OV-3, in the data set on BT-549, in the data set on LLC-PK1, in the data set on KB, with SK-MEL and with Vero was over 10 µg/mL throughout. Also, in the data set with Cryptococcus neoformans, the IC50 result is given as “Not Active”. For the same compound, the MFC entry in the data set with Cryptococcus neoformans is “inactive”. Moreover, in the data set with Cryptococcus neoformans, the MIC result was “inactive”.

On to `COC(=O)[C@H](Cc1c[nH]cn1)NC(=O)[C@@H](N)Cc1c[nH]c2ccccc12` (H-Trp-His-OMe), for which the “growth inhibition (GI)” value in the data set on Aspergillus fumigatus, with Nakaseomyces glabratus, in the data set on Escherichia coli, in the data set with Pichia kudriavzevii and in the data set on Candida albicans was “inactive” each time. In addition, the Activity in the data set with SK-OV-3, in the data set on BT-549, in the data set on LLC-PK1, in the data set with KB, with SK-MEL and in the data set on Vero was over 10 µg/mL throughout. Also, in the data set with Cryptococcus neoformans, the concentration for half-maximal inhibition (IC50) result was “Not Active”. In addition, in the data set with Cryptococcus neoformans, the MFC entry is “inactive”. In addition, the MIC entry in the data set on Cryptococcus neoformans is “inactive”.

With `CC(C)(C)OC(=O)N[C@@H](Cc1c[nH]c2ccccc12)C(=O)N[C@@H](Cc1c[nH]c(-c2ccc(-c3ccccc3)cc2)n1)C(=O)NCc1ccccc1`, the “growth inhibition (GI)” value with Aspergillus fumigatus, in the data set with Nakaseomyces glabratus, in the data set on Escherichia coli, in the data set with Pichia kudriavzevii and in the data set on Candida albicans was “inactive” throughout. Besides, the Activity in the data set on SK-OV-3, in the data set on BT-549, with LLC-PK1, in the data set on KB, in the data set on SK-MEL and with Vero was over 10 µg/mL in each case. For the same compound, in the data set with Cryptococcus neoformans, the IC50 result was “Not Active”. Further, in the data set on Cryptococcus neoformans, the MFC entry was “inactive”. Also, the MIC result in the data set on Cryptococcus neoformans is “inactive”.

On to `COc1ccc(-c2nc(C[C@H](N)C(=O)N[C@@H](CCCNC(=N)N)C(=O)NCc3ccccc3)c[nH]2)cc1`, for which the “growth inhibition (GI)” value with Aspergillus fumigatus, in the data set on Nakaseomyces glabratus, in the data set with Escherichia coli, in the data set on Pichia kudriavzevii and in the data set on Candida albicans was “inactive” in each case. The Activity with SK-OV-3, in the data set on BT-549, in the data set with LLC-PK1, with KB, with SK-MEL and with Vero was over 10 µg/mL in each case. Also, the half-maximal inhibitory concentration (IC50) entry with Cryptococcus neoformans is reported as “Not Active”. Further, the MFC entry in the data set with Cryptococcus neoformans is “inactive”. The MIC result in the data set with Cryptococcus neoformans was “inactive”.

As for `COC(=O)[C@H](CCCNC(=N)N)NC(=O)[C@H](Cc1c[nH]c(-c2ccccc2)n1)NC(=O)OC(C)(C)C`, the “growth inhibition (GI)” value with Aspergillus fumigatus, with Nakaseomyces glabratus, in the data set on Escherichia coli, in the data set with Pichia kudriavzevii and with Candida albicans was “inactive” each time. Moreover, the Activity in the data set on SK-OV-3, in the data set with BT-549, in the data set with LLC-PK1, in the data set on KB, with SK-MEL and with Vero was over 10 µg/mL each time. The MFC result with Cryptococcus neoformans is “inactive”. Further, the MIC entry with Cryptococcus neoformans was “inactive”. For the same compound, in the data set with Cryptococcus neoformans (setting [9]), the IC50 stood at 16.6 µg/mL (≈ 33.1 µM).
